Series [1] is described as follows: melting temperature; fluorescence melt of hairpins on a sequencing array, two-state fit, raised by 9.35 °C to match UV melts. Conditions: sodium 0.088 M. An outline of the steps:
(§1)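 Bootstrapped two-state fits yielded melting temperature and folding enthalpy for library hairpins. Cy3 fluorescence, with annealed Cy3 and quencher oligos, was imaged on a sequenced MiSeq flow cell in 50 mM Na-HEPES pH 8.0, 25 mM NaCl in 2.5 °C steps up to 60 °C, and normalised to pre-quench Cy3 and to control constructs. Four replicates were combined by inverse variance, and fitted temperatures were raised by 9.35 °C to match UV melts.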

Series [2] can be described thus: folding enthalpy; higher = less favourable; fluorescence melt of hairpins on a sequencing array, two-state fit. Conditions: sodium 0.088 M. The gist of the method:
as §1

Data on 36 sequences can be found in the array DNA melting data of Ke et al. (doi:10.1101/2024.01.08.574731).

In the case of GTATTAGGAAACTAATGC (.(((((....))))).), the Tm in series [1] was 34.2 °C. Also, the folding enthalpy in series [2] is -28.2 kcal/mol.

On to GTATTCACGAAAGTGTAC (((..(((....)))))), for which, in series [1], the Tm is 25.8 °C. In series [2], the folding enthalpy was -9.14 kcal/mol.

For GTATTCCCGAAAGGGTAC (((..(((....)))))), the Tm in series [1] was found to be 32.9 °C. In addition, the folding enthalpy in series [2] was -8.03 kcal/mol.

On to GTATTCCGAAAGGATTAC (((.(((....))).))), for which the Tm in series [1] was 43.5 °C. In addition, the folding enthalpy in series [2] is -28.2 kcal/mol.

Regarding GTATTCGGAAACGAACAC ((.((((....)))).)), the Tm in series [1] amounted to 34.3 °C. Also, the folding enthalpy in series [2] was -25.9 kcal/mol.

On to GTATTCGGAAACGGATAC ((((.((....)).)))), for which, in series [1], the Tm was 45.1 °C. For the same sequence, the folding enthalpy in series [2] was -33.2 kcal/mol.

In the case of GTATTGCGAAAGCAGTAC (((.(((....))).))), the Tm in series [1] was 51.6 °C. Further, the folding enthalpy in series [2] was -26.8 kcal/mol.

Regarding GTATTGGGAAACCAACAC ((.((((....)))).)), the Tm in series [1] came out at 31.4 °C. Besides, the folding enthalpy in series [2] was -15 kcal/mol.

In the case of GTATTGGGAAACCAATAC (((((((....))))))), the Tm in series [1] turned out to be 53.8 °C. Moreover, the folding enthalpy in series [2] was -43.7 kcal/mol.

In the case of GTATTTGAAAAAATAC ((((((....)))))), in series [1], the Tm is 38.1 °C. In addition, in series [2], the folding enthalpy was -25.2 kcal/mol.

As for GTATTTGCGAAAGCATAC (((..(((....)))))), in series [1], the Tm worked out at 28.7 °C. Further, the folding enthalpy in series [2] is -9.06 kcal/mol.

On to GTATTTGGAAACAAATAC (((((((....))))))), for which, in series [1], the Tm is 50.5 °C. For the same sequence, the folding enthalpy in series [2] was -44.3 kcal/mol.

Consider GTCAAACGAAAGTTCGAC (((.(((....))).))), for which the Tm in series [1] was 43.1 °C. Further, the folding enthalpy in series [2] was -30.7 kcal/mol.

Take GTCAACCGAAAGGTAGAC (((.(((....))).))): the Tm in series [1] was found to be 51.5 °C. Besides, in series [2], the folding enthalpy was -31.6 kcal/mol.

With GTCAACGAAAGTTACGAC ((((((....)))..))), in series [1], the Tm came out at 34.5 °C. The folding enthalpy in series [2] was -16.4 kcal/mol.

Turning to GTCAACGAAAGTTAGAC ((((((....))).))), the Tm in series [1] amounted to 41 °C. Also, the folding enthalpy in series [2] was -23.5 kcal/mol.

As to GTCAACGAAAGTTGGAC ((((((....))).))), the Tm in series [1] was determined as 39.7 °C. Further, in series [2], the folding enthalpy is -13.2 kcal/mol.

With GTCAACGAAAGTTGTGAC ((((((....)))..))), the Tm in series [1] amounted to 33 °C. Also, the folding enthalpy in series [2] was -10.8 kcal/mol.

As for GTCAACGAAAGTTTGAC ((((((....))).))), the Tm in series [1] amounted to 46.9 °C. For the same sequence, the folding enthalpy in series [2] was -28.6 kcal/mol.

With GTCAACGAAAGTTTTGAC ((((((....)))..))), in series [1], the Tm was determined as 32.8 °C. For the same sequence, in series [2], the folding enthalpy was -17.4 kcal/mol.

As for GTCAACGGAAACGTTAAC ((.((((....)))).)), the Tm in series [1] worked out at 33.7 °C. In addition, the folding enthalpy in series [2] is -17.6 kcal/mol.

GTCAAGCGAAAGCTAGAC (((.(((....))).))): in series [1], the Tm amounted to 52.8 °C. For the same sequence, in series [2], the folding enthalpy is -25.6 kcal/mol.

Regarding GTCAAGCGAAAGCTGAC (((.(((....)))))), the Tm in series [1] worked out at 58.6 °C. For the same sequence, in series [2], the folding enthalpy was -25.6 kcal/mol.

Consider GTCAATCGAAAGATCGAC (((.(((....))).))), for which, in series [1], the Tm came out at 41.2 °C. In series [2], the folding enthalpy was -29 kcal/mol.

For GTCAATCGAAAGATGAC (((.(((....)))))), in series [1], the Tm came out at 45.9 °C. In addition, the folding enthalpy in series [2] is -25.7 kcal/mol.

For the sequence GTCAATGGAAACGTTGAC (((((.(....).))))), the Tm in series [1] came to 48.1 °C. Moreover, the folding enthalpy in series [2] was -31.2 kcal/mol.

Consider GTCACACGAAAGTGGGAC (((.(((....))).))), for which, in series [1], the Tm came out at 69.1 °C. Also, the folding enthalpy in series [2] is -31.9 kcal/mol.

As for GTCACAGGAAACTGCGAC (((.(((....))).))), the Tm in series [1] turned out to be 46.1 °C. Besides, in series [2], the folding enthalpy is -28.8 kcal/mol.

GTCACCCGAAAGGGCGAC (((.(((....))).))): the Tm in series [1] turned out to be 58.9 °C. In series [2], the folding enthalpy is -35.7 kcal/mol.

With GTCACGCCGAAAGGCGAC (((..(((....)))))), in series [1], the Tm was 32.1 °C. For the same sequence, the folding enthalpy in series [2] was -6.44 kcal/mol.

GTCACGCGAAAGCGGAC (((.(((....)))))): the Tm in series [1] was determined as 57 °C. The folding enthalpy in series [2] is -15.1 kcal/mol.

As to GTCACGGGAAACTGTGGC (.(((.(....).))).), the Tm in series [1] is 44.4 °C. In addition, in series [2], the folding enthalpy was -31.9 kcal/mol.

As to GTCACTGCGAAAGCAGAC (((..(((....)))))), the Tm in series [1] was 28.5 °C. Besides, the folding enthalpy in series [2] was -7.51 kcal/mol.

As to GTCACTGGAAACAGTAAC ((.((((....)))).)), the Tm in series [1] came to 31.3 °C. For the same sequence, the folding enthalpy in series [2] was -15.6 kcal/mol.

For the sequence GTCAGAACGAAAGTTGAC (((..(((....)))))), the Tm in series [1] was determined as 36.9 °C. Besides, the folding enthalpy in series [2] was -21.5 kcal/mol.

With GTCAGAGAAATCTGAC ((((((....)))))), the Tm in series [1] was 51.2 °C. The folding enthalpy in series [2] was -37.3 kcal/mol.
